Legend:
[1] = tested on: Striatum; test: Ratio of drug level from ipsilateral to contralateral in Wistar rat administered as iv measured after 60 mins of postinjection by MicroPET imaging analysis; format: ADME, organism-based; details: in vivo, 1 h
How it was run: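 Anesthetized Wistar rats lesioned by AMPA injection into the right striatum 7 days earlier received the [18F] tracer i.v. for microPET. The ratio is bound tracer in the lesion divided by bound tracer in the contralateral side at 60 min post-injection.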

[2] = tested on: Striatum; test: Drug uptake in iv dosed AMPA lesioned Wistar rat brain striatum measured after 60 mins by MicroPET imaging analysis; format: ADME, organism-based; details: in vivo, 1 h
How it was run: (§1)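 MicroPET on anesthetized Wistar rats 7 days after AMPA injection into the right striatum. The [18F]-labelled tracer was given i.v.; uptake is expressed as percent injected dose per mL (% ID/mL) in the lesioned striatum or the contralateral area at 60 min.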

[3] = tested on: Striatum; test: Drug uptake in iv dosed AMPA lesioned Wistar rat brain contralateral side of striatum measured after 60 mins by MicroPET imaging analysis; format: ADME, organism-based; details: in vivo, 1 h; how it was run: as §1
[4] = tested on: Liver microsome; test: Drug metabolism in rat liver microsomes assessed as retention time of deethylated M1 metabolite formation after 30 mins by LC-MS/MS analysis; format: ADME; details: 0.5 h
How it was run: (§2)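 Rat liver microsomes, 30 min incubation; metabolites detected by LC-MS and MS-MS. Chromatography: C18 column (2.1 x 150 mm, 5 µm), water/acetonitrile each with 0.05% formic acid, gradient 60:40 to 20:80 over 20 min, 200 µL/min; UV detection at 275 nm; retention times recorded.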

[5] = Octanol-buffer partition coefficient, log D of the compound at pH 7.4 by HPLC method; format: physicochemical
How it was run: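 The HPLC retention time was converted to logD7.4 by calibration against known logD values of similar compounds. C18 column (4.6 x 20 mm, 3.5 µm); A: 5 mM MOPS/(CH3)4NOH pH 7.4; B: 5% MOPS/(CH3)4NOH (100 mM, pH 7.4) in 95% acetonitrile; gradient 98:2 to 0:100; 1.2 mL/min; 25 °C; detection at 254 nm.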

[6] = tested on: Liver microsome; test: Drug metabolism in rat liver microsomes assessed as retention time of hydroxylated M2 metabolite formation after 30 mins by LC-MS/MS analysis; format: ADME; details: 0.5 h; how it was run: as §2
[7] = molecular target: Translocator protein (Rattus norvegicus, UniProt P16257); test: Displacement of [3H]PK11195 from TSPO in rat heart membrane homogenates; format: cell membranes
[8] = Displacement of [3H]flunitrazepam from CBR in rat cerebral cortex membrane homogenates; format: cell membranes
How it was run: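 Central benzodiazepine receptor counter-screen: competition against [3H]flunitrazepam (Kd = 2.1 nM, used at 0.4 nM) on rat cerebral cortex membrane homogenates; Ki values derived.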

[9] = tested on: Liver microsome; test: Drug metabolism in rat liver microsomes assessed as retention time of compound after 30 mins by LC-MS/MS analysis; format: ADME; details: 0.5 h; how it was run: as §2
[10] = tested on: Liver microsome; test: Drug metabolism in rat liver microsomes assessed as retention time of hydroxylated M3 metabolite formation after 30 mins by LC-MS/MS analysis; format: ADME; details: 0.5 h; how it was run: as §2
[11] = tested on: Liver microsome; test: Drug metabolism in rat liver microsomes assessed as retention time of dihydroxylated M4 metabolite formation after 30 mins by LC-MS/MS analysis; format: ADME; details: 0.5 h; how it was run: as §2

Sequence of Translocator protein (P16257 whole entry, looked up): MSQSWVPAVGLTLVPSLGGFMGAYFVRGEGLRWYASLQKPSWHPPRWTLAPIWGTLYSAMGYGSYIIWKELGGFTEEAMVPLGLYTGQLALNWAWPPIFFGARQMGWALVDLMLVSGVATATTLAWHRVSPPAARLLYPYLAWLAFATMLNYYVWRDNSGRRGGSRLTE

Compound	Ratio [1]	Drug uptake [2]	Drug uptake [3]	Retention_time [4]	logD [5]	Retention_time [6]	Ki [7]	Ki [8]	Retention_time [9]	Retention_time [10]	Retention_time [11]
CCC(C)N([11CH3])C(=O)c1cc2ccccc2c(-c2ccccc2Cl)n1 (stereo not drawn)	1.65	–	–	–	–	–	–	–	–	–	–
CCN(CC)C(=O)Cc1c(-c2ccc(C#CCCC[18F])cc2)nn2c(C)cc(C)nc12	4.62	0.24 %ID/ml	0.05 %ID/ml	–	–	–	–	–	–	–	–
CCN(CC)C(=O)Cc1c(-c2ccc(C#CCF)cc2)nn2c(C)cc(C)nc12	–	–	–	11.41 min	3.61	11 min	0.54 nM	> 1000 nM	15.66 min	–	–
CCN(CC)C(=O)Cc1c(-c2ccc(C#CCCF)cc2)nn2c(C)cc(C)nc12	–	–	–	11.68 min	3.67	11.19 min	0.74 nM	> 1000 nM	15.81 min	10.01 min	5.89 min
CCN(CC)C(=O)Cc1c(-c2ccc(C#CCCCF)cc2)nn2c(C)cc(C)nc12	–	–	–	12.08 min	4.06	11.37 min	0.35 nM	> 1000 nM	17.05 min	8.92 min	3.43 min
CCN(CC)C(=O)Cc1c(-c2ccc(C#CCCCCF)cc2)nn2c(C)cc(C)nc12	–	–	–	11.68 min	4.35	11.19 min	0.79 nM	> 1000 nM	15.81 min	10.01 min	5.89 min
CCN(CC)C(=O)Cc1c(-c2ccc(OCC[18F])cc2)nn2c(C)cc(C)nc12 [DPA-714 F-18]	–	0.3 %ID/ml	0.08 %ID/ml	–	–	–	–	–	–	–	–
CCN(CC)C(=O)Cc1c(-c2ccc(OCCF)cc2)nn2c(C)cc(C)nc12 [DPA-714]	–	–	–	–	2.89	–	–	> 1000 nM	–	–	–

Reference: ChEMBL document CHEMBL3124750 (Bioorg Med Chem Lett, 2014)
